PAD4 FP inh: blocks human protein arginine deiminase 4. Q9UM07. recombinant PAD4, RCA probe fluorescence polarization. inhibition, % at 6.36 µM. actives 0.41% (n = 330,000). AID 485272;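 active = percent inhibition above a cutoff equal to the mean of all tested compounds plus 3 SD, cut at about 15% in these data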
PP5 primary: PP5 (human) phosphatase inhibition; P53041; inhibition, % at 6.7 µM; purified PP5c, OMFP substrate fluorescence; actives 0.18% (n = 320,000);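 active = inhibition above the campaign's mean inhibition across all tested compounds plus 3 SD, cut at about 9.5% in these data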
Apaf-1 inh: blocks human Apaf-1 apoptosome activity; O14727; reconstituted apoptosome caspase-3 activity, DEVD-Rh110 fluorescence; inhibition, % at 20 µM; actives 0.71% (n = 330,000); AID 489030; active = inhibition of at least 40% at 20 µM
Target sequence (O14727 whole entry, looked up): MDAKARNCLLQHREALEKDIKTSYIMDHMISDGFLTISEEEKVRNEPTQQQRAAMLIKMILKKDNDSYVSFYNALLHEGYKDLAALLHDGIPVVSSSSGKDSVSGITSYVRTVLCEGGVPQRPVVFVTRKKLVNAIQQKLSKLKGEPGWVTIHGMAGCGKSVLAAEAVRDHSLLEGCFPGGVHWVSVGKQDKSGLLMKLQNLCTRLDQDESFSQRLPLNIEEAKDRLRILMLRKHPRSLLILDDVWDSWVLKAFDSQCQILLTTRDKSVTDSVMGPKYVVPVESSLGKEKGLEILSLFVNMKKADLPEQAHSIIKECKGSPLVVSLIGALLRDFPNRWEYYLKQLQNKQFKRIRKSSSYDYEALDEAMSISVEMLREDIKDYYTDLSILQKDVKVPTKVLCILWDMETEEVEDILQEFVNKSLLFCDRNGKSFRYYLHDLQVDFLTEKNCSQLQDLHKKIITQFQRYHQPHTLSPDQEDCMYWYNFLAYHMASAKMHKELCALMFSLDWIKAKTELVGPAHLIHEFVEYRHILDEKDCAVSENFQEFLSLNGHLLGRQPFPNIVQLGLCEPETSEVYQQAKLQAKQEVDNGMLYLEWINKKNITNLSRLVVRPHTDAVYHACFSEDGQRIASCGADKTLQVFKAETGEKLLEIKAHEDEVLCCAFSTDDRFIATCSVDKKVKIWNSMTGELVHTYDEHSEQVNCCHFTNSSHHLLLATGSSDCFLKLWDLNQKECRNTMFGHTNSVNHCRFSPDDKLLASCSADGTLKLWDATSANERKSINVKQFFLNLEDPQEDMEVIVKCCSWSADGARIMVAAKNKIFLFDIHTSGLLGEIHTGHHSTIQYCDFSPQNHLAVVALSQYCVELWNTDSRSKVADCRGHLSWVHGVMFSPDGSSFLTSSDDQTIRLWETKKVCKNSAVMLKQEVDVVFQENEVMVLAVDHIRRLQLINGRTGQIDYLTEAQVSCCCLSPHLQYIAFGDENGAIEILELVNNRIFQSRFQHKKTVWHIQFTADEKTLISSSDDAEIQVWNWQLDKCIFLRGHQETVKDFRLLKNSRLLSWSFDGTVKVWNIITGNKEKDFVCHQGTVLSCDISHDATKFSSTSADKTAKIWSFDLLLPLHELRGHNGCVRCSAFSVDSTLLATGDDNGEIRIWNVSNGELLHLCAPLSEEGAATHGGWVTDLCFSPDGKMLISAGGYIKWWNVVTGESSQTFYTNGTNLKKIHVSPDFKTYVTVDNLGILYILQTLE
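Material: reconstituted apoptosome with Apaf-1, cytochrome c, caspase-9, procaspase-3, dATP / Buffer or medium: pH 7.5 Hepes buffer with CHAPS, BSA, DTT / Also added: cytochrome c with DEVD-Rh110 / Schedule: compound with Apaf-1, dATP, procaspase-3 30 min, then 50 min reaction, room temperature / Technique: rhodamine 110 fluorescence at Ex 480/Em 540 nm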
UCH37 inh: human UCH37 deubiquitinating enzyme inhibition; actives 0.33% (n = 330,000); purified proteasome/UCH37, Ub-AMC cleavage fluorescence; AID 588478; inhibition, % (no concentration beside the values); Q9Y5K5;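 active = mean inhibition over replicate wells above about 20%, limit read from the data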
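Reagent: Ub-AMC substrate; assay system: Proteasome-associated human UCH37 deubiquitinase; controls: no-proteasome and no-compound wells; read-out: % inhibition of Ub-AMC cleavage fluorescence; timing: 30 min preincubation with enzyme, 25 min cleavage at room temperature; signal: AMC fluorescence from Ub-AMC cleavage, excitation 355 nm, emission 460 nm; buffer or medium: Tris-HCl pH 7.4 plus ovalbumin, ATP-MgCl2, DTT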
CTSL1 counter: blocks F. hepatica cathepsin L1 in PFM18AAP counter-screen. recombinant F. hepatica cathepsin L1, Z-Leu-Arg-MCA fluorescence. inhibition, % at 5.96 µM. actives 0.49% (n = 300,000). AID 1906;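 active = inhibition above the mean of all tested compounds plus 3 SD, set per screening campaign, cut at about 17% in these data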
GSTO1 counter: counter-screen for RBBP9 inhibitors: inhibitors of human GSTO1 | P78417 | recombinant GSTO1, activity-based probe fluorescence polarization | inhibition, % at 5.96 µM | actives 1.1% (n = 300,000) | AID 1974;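 active = inhibition above the campaign mean inhibition plus 3 SD, cut at about 35% in these data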
Each line names hits and unclear results; the compound was inactive in the other large screens. Only some compounds are listed: those with a hit (about 2% of all), similar ones and a draw of the others.

O=C(NC1CCCCC1)C(c1cccnc1)N(C(=O)CCl)c1cccc(Cl)c1 (configuration not stated)	GSTO1 counter 96
CC(C)(C)C(C(=O)Oc1ccccc1)c1ccccc1 (configuration not stated)	UCH37 inh 24.3 (no result: CTSL1 counter, GSTO1 counter)
Cc1ccc(-c2ccccc2)n1-c1cccc(C(=O)O)c1	none
CCc1ccc2nc(N(CCCN(C)C)C(=O)c3ccc(S(=O)(=O)N4CCc5ccccc5C4)cc3)sc2c1	none (no result: UCH37 inh)
CCOc1ccccc1C=NNC(=O)c1c(C)nc2ccc(Br)cn12	none (no result: PAD4 FP inh, PP5 primary, Apaf-1 inh, CTSL1 counter, GSTO1 counter)
c1ccc(Nc2cccc3c(Nc4ccccc4)cccc23)cc1	none
Cc1nn(C)c(C)c1N1C(=O)c2cccc3c(N)ccc(c23)C1=O	PAD4 FP inh 31.2 (no result: Apaf-1 inh)
O=C(CSCc1ccc(Cl)cc1)NN=Cc1ccc(Cl)cc1Cl	none (no result: PAD4 FP inh, PP5 primary, Apaf-1 inh, CTSL1 counter, GSTO1 counter)
CC(=NOC(=O)c1ccc(Cl)cc1)c1sc(-c2ccccc2)nc1C	none (no result: PAD4 FP inh, PP5 primary, Apaf-1 inh, CTSL1 counter, GSTO1 counter)
CCOC(=O)c1c(-c2ccc(-c3ccccc3)cc2)csc1NC(=O)C1C2CCC(O2)C1C(=O)O (configuration not stated)	PP5 primary 11
Cn1nc([N+](=O)[O-])nc1Sc1nnc(-c2ccccc2)o1	CTSL1 counter 63
O=c1c2ccccc2sn1-c1ccc(S(=O)(=O)N2CCCCC2)cc1	none
CCN(CC)c1ccc(C=Nn2nnnc2N)c(O)c1	none (no result: PAD4 FP inh, PP5 primary, Apaf-1 inh, CTSL1 counter, GSTO1 counter)
Cc1ccc(F)cc1NC(=O)C1C2CCC(O2)C1C(=O)O (configuration not stated)	PP5 primary 64
CN(C)C(=S)Nn1c(-c2ccccc2)nc2ccccc2c1=O	UCH37 inh 25.1
CCOC(=O)c1cc2c(s1)-c1c(C)cccc1OC2	CTSL1 counter 18
C#CCOCCOCCOCCNc1nc(N2CCN(C(=O)[C@H]([C@@H](C)CC)n3cc([C@@H](N)CO)nn3)CC2)nc(N2CCN(C(=O)[C@H](Cc3cc4ccccc4[nH]3)n3cc([C@@H](N)Cc4ccc(O)cc4)nn3)CC2)n1	Apaf-1 inh 57 (no result: UCH37 inh)
O=C(COC(=O)c1ccc(=O)n(Cc2ccccc2)n1)Nc1ccc2c(c1)OCCO2	CTSL1 counter 19.2
O=[N+]([O-])c1ccccc1C=NNc1nc(N2CCCC2)nc(N2CCCC2)n1	none (no result: PAD4 FP inh, PP5 primary, Apaf-1 inh, CTSL1 counter, GSTO1 counter)
COc1cc(/C=N/NC(N)=S)ccc1OC(=O)c1ccc(C)cc1	CTSL1 counter 66.3 (no result: UCH37 inh)
COc1ccc(O[C@H]2C=C[C@@H](c3ccccc3)O[C@@H]2CO/N=C(\C)CCN2CCc3nc(-c4ccccc4)c(-c4ccccc4)cc3C2)cc1	Apaf-1 inh 48 (no result: UCH37 inh)
O=C(NCCc1ccc(Cl)cc1)c1ccc(=O)[nH]c1	none
O=C(COC(=O)[C@H](Cc1ccccc1)N1C(=O)c2ccccc2C1=O)Nc1ccc2c(c1)OCO2	CTSL1 counter 22.5
Nc1nonc1-c1nc2ccccc2n1CC(=O)NN=Cc1ccc(-c2cccc(C(=O)O)c2)o1	none (no result: PAD4 FP inh, PP5 primary, Apaf-1 inh, CTSL1 counter, GSTO1 counter)
O=C(CNC(=O)c1ccc(Br)cc1)N=Nc1c(O)[nH]c2ccc([N+](=O)[O-])cc12	none
O=C(COC(=O)c1ccc2c(c1)C(=O)N(Cc1ccncc1)C2=O)Nc1cccc2ccccc12	CTSL1 counter 19
CC(C)(C)OC(=O)N[C@@H](C(=O)OC(C)(C)C)c1ccccc1	none (no result: CTSL1 counter, GSTO1 counter)
O=C(Nc1ccc(Cl)cc1)c1ccc2c(c1)S(=O)(=O)c1ccccc1C2=O	UCH37 inh 27.5
CCOc1ccc(C(=O)COC(=O)CNC(=O)C2CCCCC2)cc1	none (no result: CTSL1 counter, GSTO1 counter)
Cc1cc(NC(=O)C23CC4CC(CC(C4)C2)C3)n[nH]1	CTSL1 counter 20
COc1ccc(-n2cnc3cc(NS(=O)(=O)c4ccc(C)cc4)ccc32)cc1	PP5 primary 12 (no result: UCH37 inh)
C#CCOCCOCCOCCNc1nc(N2CCN(C(=O)[C@H]([C@@H](C)CC)n3cc([C@@H](N)CC(C)C)nn3)CC2)nc(N2CCN(C(=O)[C@H](CCCCN)n3cc([C@@H](N)C(C)CC)nn3)CC2)n1 (some centres not stated)	CTSL1 counter 31
C[n+]1cccc(C(=O)NN=Cc2ccc3c(c2)OCO3)c1	none (no result: PAD4 FP inh, PP5 primary, Apaf-1 inh, CTSL1 counter, GSTO1 counter)
